{"source": "ChEMBL document CHEMBL4308843", "about": "“Identification of ABX-1431, a Selective Inhibitor of Monoacylglycerol Lipase and Clinical Candidate for Treatment of Neurological Disorders” (J Med Chem, 2018)", "key": {"Mus musculus [1]": {"system": "Mus musculus", "assay": "In vivo inhibition of MGLL in ICR mouse brain at 25 mg/kg, po measured at 4 hrs post dose in presence of FP-Rh probe by gel-based ABPP assay", "type": "functional, organism-based"}, "[2]": {"target": "T1, Solute carrier family 22 member 2 (Homo sapiens, UniProt O15244)", "T1 sequence (O15244 whole entry)": "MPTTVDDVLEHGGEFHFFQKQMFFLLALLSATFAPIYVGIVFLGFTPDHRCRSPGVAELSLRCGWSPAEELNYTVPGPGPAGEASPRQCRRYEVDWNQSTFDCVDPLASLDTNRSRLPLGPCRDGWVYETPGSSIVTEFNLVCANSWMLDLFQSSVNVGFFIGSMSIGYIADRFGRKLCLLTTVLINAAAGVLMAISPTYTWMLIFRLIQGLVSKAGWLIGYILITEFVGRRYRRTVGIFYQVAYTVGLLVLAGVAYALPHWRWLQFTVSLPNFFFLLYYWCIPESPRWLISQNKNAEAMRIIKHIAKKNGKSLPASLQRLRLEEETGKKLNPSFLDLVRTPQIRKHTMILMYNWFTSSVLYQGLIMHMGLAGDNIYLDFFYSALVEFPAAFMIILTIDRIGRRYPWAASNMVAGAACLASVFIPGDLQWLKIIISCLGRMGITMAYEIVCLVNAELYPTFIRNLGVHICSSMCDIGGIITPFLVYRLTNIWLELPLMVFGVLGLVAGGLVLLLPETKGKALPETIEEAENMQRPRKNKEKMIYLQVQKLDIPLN", "assay": "Inhibition of OCT2 (unknown origin) at 10 uM", "type": "ADME"}, "Canis lupus familiaris [3]": {"species_on_record": "Canis lupus familiaris", "assay": "Inhibition of ABHD6 in dog brain membrane homogenates at 0.001 to 10 uM preincubated for 30 mins followed by FP-Rh addition after 30 mins by gel-based ABPP assay", "type": "cell membranes", "in_short": "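Dog brain membrane homogenates (1 mg/mL protein) were preincubated with 0.001-10 µM inhibitor or DMSO for 30 min at 37°C. They were then labelled with 1 µM probe (FP-Rh or HT-01) for 30 min at 25°C. Reactions were quenched in SDS-PAGE loading buffer and scanned in-gel. ABHD6 band intensities were normalised to DMSO.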"}, "[4]": {"target": "ATP-dependent translocase ABCB1 (Homo sapiens, UniProt P08183)", "sequence (P08183 whole entry)": "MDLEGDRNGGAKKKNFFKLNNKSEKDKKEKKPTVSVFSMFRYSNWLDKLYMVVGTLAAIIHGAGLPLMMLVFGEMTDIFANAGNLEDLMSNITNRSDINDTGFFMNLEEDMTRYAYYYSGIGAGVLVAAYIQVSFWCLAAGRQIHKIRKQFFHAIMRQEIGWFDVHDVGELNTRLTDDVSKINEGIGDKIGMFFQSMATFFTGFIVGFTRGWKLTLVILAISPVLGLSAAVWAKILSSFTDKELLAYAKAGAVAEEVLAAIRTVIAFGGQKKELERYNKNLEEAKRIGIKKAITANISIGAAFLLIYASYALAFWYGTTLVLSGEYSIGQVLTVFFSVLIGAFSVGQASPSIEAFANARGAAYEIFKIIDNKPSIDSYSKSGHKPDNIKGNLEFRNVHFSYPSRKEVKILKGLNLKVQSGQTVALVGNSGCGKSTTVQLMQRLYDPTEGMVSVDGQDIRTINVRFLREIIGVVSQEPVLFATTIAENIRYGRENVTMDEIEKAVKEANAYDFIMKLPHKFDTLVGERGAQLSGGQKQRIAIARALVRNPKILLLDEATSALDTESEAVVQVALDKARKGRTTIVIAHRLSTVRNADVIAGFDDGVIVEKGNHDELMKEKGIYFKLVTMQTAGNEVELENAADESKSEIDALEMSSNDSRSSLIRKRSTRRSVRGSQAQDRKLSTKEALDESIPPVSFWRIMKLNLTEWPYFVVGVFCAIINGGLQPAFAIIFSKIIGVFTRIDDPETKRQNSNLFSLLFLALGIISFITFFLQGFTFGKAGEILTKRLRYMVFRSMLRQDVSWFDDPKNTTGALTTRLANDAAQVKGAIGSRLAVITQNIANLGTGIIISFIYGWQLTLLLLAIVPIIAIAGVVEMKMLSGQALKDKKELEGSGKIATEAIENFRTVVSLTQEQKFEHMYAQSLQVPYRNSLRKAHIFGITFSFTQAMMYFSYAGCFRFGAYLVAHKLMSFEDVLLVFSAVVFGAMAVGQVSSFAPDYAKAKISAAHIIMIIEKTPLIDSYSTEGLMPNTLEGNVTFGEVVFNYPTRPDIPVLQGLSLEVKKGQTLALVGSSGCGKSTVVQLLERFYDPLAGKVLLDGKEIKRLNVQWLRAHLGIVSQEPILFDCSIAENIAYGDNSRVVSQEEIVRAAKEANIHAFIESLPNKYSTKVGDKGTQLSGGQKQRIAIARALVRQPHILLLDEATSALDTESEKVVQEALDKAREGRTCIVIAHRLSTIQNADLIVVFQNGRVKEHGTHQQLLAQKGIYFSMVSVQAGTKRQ", "assay": "Inhibition of P-gp (unknown origin) at 10 uM", "type": "ADME"}, "Rattus norvegicus [5]": {"system": "Rattus norvegicus", "assay": "Antinociceptive activity in po dosed Sprague-Dawley rat brain assessed as inhibition of MGLL activity measured after 4 hrs post dose in presence of FP-Rh probe by gel-based ABPP assay", "type": "functional", "in_short": "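Male Sprague Dawley rats, 6–12 weeks old, given single oral doses (0.03–10 mg/kg) in 0.5% methylcellulose at 5 mL/kg. Brains were taken 4 h post-dose and forebrain sections excised from one hemisphere. Brain proteome was labeled with FP-Rh (1 µM, 30 min) and analyzed by SDS-PAGE with in-gel fluorescence. Band intensity was normalized to vehicle.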"}, "Mus musculus [6]": {"system": "Mus musculus", "assay": "In-vivo inhibition of MGLL in ICR mouse brain assessed as target engagement at 5 mg/kg, po measured 4 hrs post dose by gel-based ABPP assay relative to control", "type": "functional", "set-up": "scale not given: the % may be the effect or the level left", "in_short": "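Mice received a single 5 mg/kg oral gavage dose. Whole brains were collected 4 h post-dose and target engagement was read by gel-based ABPP with FP-Rh probe.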"}, "Mus musculus [7]": {"system": "Mus musculus", "assay": "In vivo inhibition of CES1c in po dosed ICR mouse brain measured 4 hrs post dose in presence of FP-Rh probe by gel-based ABPP assay", "type": "functional", "in_short": "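Male ICR mice, 6–12 weeks old, given single oral doses (0.5–32 mg/kg, n = 3) in PEG400:ethanol:PBS (7/2/1 v/v/v) at 5 mL/kg. Brains were removed 4 h later and one hemisphere processed for gel-based ABPP. Proteome was labeled with FP-Rh (1 µM, 30 min) and read by in-gel fluorescence relative to vehicle.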"}, "[8]": {"target": "T2, Platelet-activating factor acetylhydrolase (Homo sapiens, UniProt Q13093)", "T2 sequence (Q13093 whole entry)": "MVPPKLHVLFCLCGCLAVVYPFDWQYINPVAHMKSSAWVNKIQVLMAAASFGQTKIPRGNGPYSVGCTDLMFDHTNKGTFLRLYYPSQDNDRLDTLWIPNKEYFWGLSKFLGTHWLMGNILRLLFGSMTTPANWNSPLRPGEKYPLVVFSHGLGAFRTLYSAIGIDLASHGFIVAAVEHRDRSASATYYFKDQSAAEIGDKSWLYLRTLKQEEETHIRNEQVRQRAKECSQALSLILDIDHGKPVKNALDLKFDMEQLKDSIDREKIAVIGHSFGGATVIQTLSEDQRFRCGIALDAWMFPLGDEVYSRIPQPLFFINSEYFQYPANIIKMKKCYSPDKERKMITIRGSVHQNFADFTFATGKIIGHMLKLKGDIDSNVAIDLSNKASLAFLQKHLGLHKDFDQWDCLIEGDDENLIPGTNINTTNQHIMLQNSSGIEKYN", "assay": "Inhibition of PLA2G7 derived from human PC3 cell lysates preincubated for 30 mins followed by JW912 addition after 30 mins by gel-based ABPP assay", "type": "subcellular, Lysate"}, "[9]": {"assay": "Oral bioavailability in Sprague-Dawley rat at 5 mg/kg by LC-MS analysis", "type": "ADME, organism-based", "conditions": "in vivo", "in_short": "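Rats (n = 3 per route) were dosed at 1 mg/kg iv (70% PEG400 in HPBCD/saline) or 5 mg/kg po (70% PEG400 in 0.5% CMC/saline), fasted overnight to 4 h post-dose. Jugular-catheter blood (~100 µL) was sampled to 24 h into 400 µL acetonitrile to stop esterases. Samples were quantified by HPLC-MS/MS, with noncompartmental analysis.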"}, "[10]": {"assay": "Stability in Sprague-Dawley rat plasma", "type": "ADME, cell-free"}, "Canis lupus familiaris [11]": {"species_on_record": "Canis lupus familiaris", "assay": "Inhibition of MGLL in dog brain membrane homogenates at 0.001 to 10 uM preincubated for 30 mins followed by FP-Rh addition after 30 mins by gel-based ABPP assay", "type": "cell membranes", "in_short": "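Brain membrane homogenates (1 mg/mL protein) were preincubated with 0.001-10 µM inhibitor or DMSO for 30 min at 37°C, then labelled with 1 µM FP-Rh for 30 min at 25°C. Reactions were quenched in SDS-PAGE loading buffer, run on 10% gels and scanned in-gel. MGLL band intensities were normalised to DMSO (100%).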"}, "[12]": {"assay": "Intrinsic clearance in human liver microsomes", "type": "ADME, Microsome", "conditions": "read-out: CLH"}, "Rattus norvegicus [13]": {"system": "Rattus norvegicus", "assay": "In vivo inhibition of MGLL in po dosed Sprague-Dawley rat brain assessed as increase in 2-AG measured at 4 hrs post dose by LC-MS/MS analysis", "type": "functional, organism-based", "in_short": "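Male Sprague Dawley rats, 6–12 weeks old, single oral doses 0.03–10 mg/kg in 0.5% methylcellulose, 5 mL/kg. Killed 4 h post-dose; forebrain section (~100–200 mg) from one hemisphere analysed for 2-AG by LC-MS/MS.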"}, "Rattus norvegicus [14]": {"system": "Rattus norvegicus", "assay": "Antinociceptive activity in Sprague-Dawley rat assessed as reduction in formalin-evoked paw licking duration at 3 mg/kg, po administered 4 hrs prior to formalin challenge and measured between 10 to 30 mins post formalin challenge", "type": "functional, organism-based"}, "Cytochrome P450 3A4": {"target": "Cytochrome P450 3A4 (Homo sapiens, UniProt P08684)", "sequence (P08684 whole entry)": "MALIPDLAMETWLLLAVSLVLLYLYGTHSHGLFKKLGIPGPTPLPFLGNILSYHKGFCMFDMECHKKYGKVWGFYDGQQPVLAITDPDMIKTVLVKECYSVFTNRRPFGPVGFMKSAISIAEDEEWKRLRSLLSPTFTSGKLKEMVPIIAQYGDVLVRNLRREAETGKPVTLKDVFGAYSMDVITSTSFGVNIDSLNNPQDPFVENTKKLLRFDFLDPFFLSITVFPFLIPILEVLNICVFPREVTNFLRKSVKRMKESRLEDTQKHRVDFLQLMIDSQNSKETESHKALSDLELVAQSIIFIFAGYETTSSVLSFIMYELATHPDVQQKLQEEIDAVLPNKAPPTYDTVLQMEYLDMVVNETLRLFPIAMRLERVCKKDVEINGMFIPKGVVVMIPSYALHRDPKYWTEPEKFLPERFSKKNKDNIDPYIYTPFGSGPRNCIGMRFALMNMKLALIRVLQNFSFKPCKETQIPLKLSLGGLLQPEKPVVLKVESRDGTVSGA", "assay": "Inhibition of recombinant human CYP3A4", "type": "ADME"}}, "note": "Active and inactive are the calls of the source. The calls are words filed in the database; no cut-off is given here.", "data": [{"smiles": "O=C(OC(C(F)(F)F)C(F)(F)F)N1CCN(Cc2ccc(C(F)(F)F)cc2N2CCCC2)CC1", "note": "[ELCUBRAGISTAT]", "values": [{"measurement": "inhibition", "setting": "Mus musculus [1]", "result": "Active"}, {"measurement": "inhibition (INH)", "setting": "[2]", "result": "Not Active"}, {"measurement": "inhibition", "setting": "Canis lupus familiaris [3]", "result": "Active"}, {"measurement": "inhibition (INH)", "setting": "[4]", "result": "Not Active"}, {"measurement": "ED50", "setting": "Rattus norvegicus [5]", "result": 0.5, "unit": "mg/kg"}, {"measurement": "Activity", "setting": "Mus musculus [6]", "result": 100, "unit": "%"}, {"measurement": "ED50", "setting": "Mus musculus [7]", "result": 32, "unit": "mg/kg"}, {"measurement": "IC50", "setting": "[8]", "result": "> 10", "unit": "µM"}, {"measurement": "bioavailability", "setting": "[9]", "result": 64, "unit": "%"}, {"measurement": "Stability", "setting": "[10]", "result": "Unstable"}, {"measurement": "inhibition", "setting": "Canis lupus familiaris [11]", "result": "Active"}, {"measurement": "microsomal CLint", "setting": "[12]", "result": 19, "unit": "µL/min/mg"}, {"measurement": "inhibition", "setting": "Rattus norvegicus [13]", "result": "Dose-dependent effect"}, {"measurement": "Activity", "setting": "Rattus norvegicus [14]", "result": "Active"}, {"measurement": "IC50", "setting": "Cytochrome P450 3A4", "result": "> 50", "unit": "µM"}]}]}
